Each block holds one compound with its values, some of them ahead of it.
Key:
WiDr = assay: Growth inhibition of human WiDr cells after 48 hrs by sulforhodamine B assay; type: functional
Outline: (§1)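 Cells in RPMI 1640 with 5% heat-inactivated FCS and 2 mM L-glutamine at 37 °C, 5% CO2. Seeded per well: 7500 (HBL-100, SW1573), 15,000 (A2780, HeLa, T47D) or 20,000 (WiDr). Drug added day 1 in triplicate dilutions (DMSO 0.25% v/v) for 48 h. Cells fixed with cold TCA, 60 min, 4 °C, then SRB stained and read at 492 nm. NCI percentage-growth formulas used; GI50 taken at PG +50.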

HBL-100 = assay: Growth inhibition of human HBL100 cells after 48 hrs by sulforhodamine B assay; type: functional; conditions: HBL-100, 48 h; outline: as §1
SW1573 = assay: Growth inhibition of human SW1573 cells after 48 hrs by sulforhodamine B assay; type: functional; conditions: SW1573, 48 h; outline: as §1
A2780 = assay: Growth inhibition of human A2780 cells after 48 hrs by sulforhodamine B assay; type: functional; conditions: A2780, 48 h; outline: as §1
T47D = assay: Growth inhibition of human T47D cells after 48 hrs by sulforhodamine B assay; type: functional; outline: as §1
HeLa = assay: Growth inhibition of human HeLa cells after 48 hrs by sulforhodamine B assay; type: functional; outline: as §1
Artemia salina = assay: Toxicity in Artemia salina; type: organism-based; conditions: in vivo

- GI50 (SW1573): 1.3 µM
- GI50 (A2780): 1.7 µM
- GI50 (T47D): 1.8 µM
- GI50 (HeLa): 1.7 µM
Structure (SMILES): CC1(C)C2=C(OC1CI)C(=O)c1cccc(O)c1C2=O (centres undefined)
- GI50 (WiDr): 2 µM
- GI50 (HBL-100): 1.9 µM

- GI50 (SW1573): 36 µM
- GI50 (A2780): 26 µM
- GI50 (T47D): 27 µM
- GI50 (HeLa): 28 µM
Structure (SMILES): C=CC(C)(C)C1=C(O)C(=O)c2cccc(O)c2C1=O
- GI50 (WiDr): 31 µM
- GI50 (HBL-100): 31 µM

- GI50 (SW1573): 3.8 µM
- GI50 (A2780): 21 µM
- GI50 (T47D): 30 µM
- GI50 (HeLa): 24 µM
Structure (SMILES): C=CC(C)(C)C1=C(O)C(=O)c2c(O)cccc2C1=O
- GI50 (WiDr): 23 µM
- GI50 (HBL-100): 16 µM

- GI50 (SW1573): 3.1 µM
- GI50 (A2780): 4 µM
- GI50 (T47D): 25 µM
- GI50 (HeLa): 15 µM
Structure (SMILES): CC1(C)CCC2=C(O1)C(=O)c1ccccc1C2=O [ALPHA-LAPACHONE]
- GI50 (WiDr): 26 µM
- GI50 (HBL-100): 14 µM

- GI50 (SW1573): 4.3 µM
- GI50 (A2780): 1 µM
- GI50 (T47D): 21 µM
- GI50 (HeLa): 1.9 µM
Structure (SMILES): CC(C)=CCOC1=C(CC=C(C)C)C(=O)c2c(O)cccc2C1=O
- GI50 (WiDr): 11 µM
- GI50 (HBL-100): 1.6 µM

- GI50 (SW1573): 35 µM
- GI50 (A2780): 16 µM
- GI50 (T47D): 38 µM
- GI50 (HeLa): 19 µM
Structure (SMILES): CN(C)C1=CC(=O)c2c(O)cccc2C1=O
- GI50 (WiDr): 32 µM
- GI50 (HBL-100): 30 µM

- GI50 (SW1573): 5.8 µM
- GI50 (A2780): 21 µM
- GI50 (T47D): 45 µM
- GI50 (HeLa): 18 µM
Structure (SMILES): COC1=C(CC=C(C)C)C(=O)c2c(OC)cccc2C1=O
- GI50 (WiDr): 28 µM
- GI50 (HBL-100): 17 µM

- GI50 (SW1573): 0.83 µM
- GI50 (A2780): 0.82 µM
- GI50 (T47D): 2.2 µM
- GI50 (HeLa): 0.8 µM
Structure (SMILES): C=C(C)C1CC2=C(O1)C(=O)c1cccc(O)c1C2=O (centres undefined)
- GI50 (WiDr): 2 µM
- GI50 (HBL-100): 0.94 µM

- GI50 (SW1573): 2.5 µM
- GI50 (A2780): 2.1 µM
- GI50 (T47D): 20 µM
- GI50 (HeLa): 1.8 µM
Structure (SMILES): CC(C)(O[N+](=O)[O-])C1CC2=C(O1)C(=O)c1ccccc1C2=O (centres undefined)
- GI50 (WiDr): 4.8 µM
- GI50 (HBL-100): 2.1 µM

- GI50 (SW1573): 4.8 µM
- GI50 (A2780): 2.4 µM
- GI50 (T47D): 19 µM
- GI50 (HeLa): 2.3 µM
Structure (SMILES): CC1(C)C=CC2=C(O1)C(=O)c1c(O)cccc1C2=O
- GI50 (WiDr): 19 µM
- GI50 (HBL-100): 3.9 µM

- GI50 (SW1573): 2 µM
- GI50 (A2780): 3.1 µM
- GI50 (T47D): 4 µM
- GI50 (HeLa): 5.7 µM
Structure (SMILES): NC1=CC(=O)c2cccc(O)c2C1=O
- GI50 (WiDr): 3.5 µM
- GI50 (HBL-100): 2.9 µM

- GI50 (SW1573): 0.4 µM
- GI50 (A2780): 1.6 µM
- GI50 (T47D): 2.5 µM
- GI50 (HeLa): 1.3 µM
Structure (SMILES): CC1(C)C2=C(OC1CI)C(=O)c1c(O)cccc1C2=O (centres undefined)
- GI50 (WiDr): 2 µM
- GI50 (HBL-100): 0.41 µM

- GI50 (SW1573): > 100 µM
- GI50 (A2780): > 100 µM
- GI50 (T47D): > 100 µM
- GI50 (HeLa): > 100 µM
Structure (SMILES): O=C1C=C(O)c2c(O)cccc2C1=O
- GI50 (WiDr): > 100 µM
- GI50 (HBL-100): > 100 µM

- GI50 (SW1573): 2.8 µM
- GI50 (A2780): 2.2 µM
- GI50 (T47D): 23 µM
- GI50 (HeLa): 2.2 µM
Structure (SMILES): CC(C)(O[N+](=O)[O-])C1CC2=C(O1)C(=O)c1cccc(O)c1C2=O (centres undefined)
- GI50 (WiDr): 18 µM
- GI50 (HBL-100): 2.8 µM

- GI50 (SW1573): 17 µM
- GI50 (A2780): 12 µM
- GI50 (T47D): 28 µM
- GI50 (HeLa): 18 µM
Structure (SMILES): CC(C)=CCOC1=CC(=O)c2c(O)cccc2C1=O
- GI50 (WiDr): 18 µM
- GI50 (HBL-100): 27 µM

- GI50 (SW1573): 5.3 µM
- GI50 (A2780): 2.4 µM
- GI50 (T47D): 34 µM
- GI50 (HeLa): 7.1 µM
Structure (SMILES): CN(C)C1=CC(=O)c2cccc(O)c2C1=O
- GI50 (WiDr): 17 µM
- GI50 (HBL-100): 5.7 µM

- GI50 (SW1573): 1.9 µM
- GI50 (A2780): 2.6 µM
- GI50 (T47D): 21 µM
- GI50 (HeLa): 2.1 µM
Structure (SMILES): C=C(C)C1CC2=C(O1)C(=O)c1ccccc1C2=O (stereo not drawn) [DEHYDROISO-ALPHA-LAPACHONE]
- GI50 (WiDr): 2.7 µM
- GI50 (HBL-100): 2.3 µM

The next lines start with the compound.

Structure (SMILES): COC1=C(CC=C(C)C)C(=O)c2c(O)cccc2C1=O
- GI50 (WiDr): 20 µM
- GI50 (HBL-100): 20 µM
- GI50 (SW1573): 4.8 µM
- GI50 (A2780): 1.8 µM
- GI50 (T47D): 22 µM
- GI50 (HeLa): 3.5 µM

Structure (SMILES): O=C1C=CC(=O)c2c(O)cccc21 [JUGLONE]
- GI50 (WiDr): 81 µM
- GI50 (HBL-100): 66 µM
- GI50 (SW1573): 50 µM
- GI50 (A2780): 64 µM
- GI50 (T47D): 77 µM
- GI50 (HeLa): 89 µM

Structure (SMILES): CC1(C)CCC2=C(O1)C(=O)c1cccc(O)c1C2=O
- GI50 (WiDr): 18 µM
- GI50 (HBL-100): 2.6 µM
- GI50 (SW1573): 2.7 µM
- GI50 (A2780): 3.2 µM
- GI50 (T47D): 21 µM
- GI50 (HeLa): 12 µM

Structure (SMILES): CC(C)=CCOC1=C(CC=C(C)C)C(=O)c2cccc(O)c2C1=O
- GI50 (WiDr): 22 µM
- GI50 (HBL-100): 20 µM
- GI50 (SW1573): 5.1 µM
- GI50 (A2780): 5.9 µM
- GI50 (T47D): 28 µM
- GI50 (HeLa): 20 µM

Structure (SMILES): CC(C)=CCC1=C(O)C(=O)c2ccccc2C1=O [LAPACHOL]
- GI50 (WiDr): 36 µM
- GI50 (HBL-100): 7.8 µM
- GI50 (SW1573): 34 µM
- GI50 (A2780): 1.9 µM
- GI50 (T47D): 76 µM
- Activity (Artemia salina): 5 ppm
- GI50 (HeLa): 2.3 µM

Structure (SMILES): CC(C)=CCC1=C(O)C(=O)c2cccc(O)c2C1=O
- GI50 (WiDr): 6.3 µM
- GI50 (HBL-100): 0.6 µM
- GI50 (SW1573): 0.7 µM
- GI50 (A2780): 0.57 µM
- GI50 (T47D): 8.1 µM
- GI50 (HeLa): 0.42 µM

Structure (SMILES): CC(C)(I)C1CC2=C(O1)C(=O)c1cccc(O)c1C2=O (centres undefined)
- GI50 (WiDr): 1.9 µM
- GI50 (HBL-100): 2 µM
- GI50 (SW1573): 2.3 µM
- GI50 (A2780): 2.1 µM
- GI50 (T47D): 2.3 µM
- GI50 (HeLa): 2.4 µM

Structure (SMILES): O=C1C=C(O)c2cccc(O)c2C1=O
- GI50 (WiDr): > 100 µM
- GI50 (HBL-100): > 100 µM
- GI50 (SW1573): 86 µM
- GI50 (A2780): 28 µM
- GI50 (T47D): > 100 µM
- GI50 (HeLa): 90 µM

Structure (SMILES): CC1(C)CCC2=C(O1)c1ccccc1C(=O)C2=O [LAPACHONE]
- GI50 (WiDr): 2 µM
- GI50 (HBL-100): 0.69 µM
- GI50 (SW1573): 0.76 µM
- GI50 (A2780): 1.1 µM
- GI50 (T47D): 2.3 µM
- GI50 (HeLa): 0.81 µM

Structure (SMILES): CC(C)=CCC1=C(O)C(=O)c2c(O)cccc2C1=O
- GI50 (WiDr): 19 µM
- GI50 (HBL-100): 21 µM
- GI50 (SW1573): 18 µM
- GI50 (A2780): 3.9 µM
- GI50 (T47D): 30 µM
- GI50 (HeLa): 2.6 µM

Structure (SMILES): CC(C)=CCOC1=CC(=O)c2cccc(O)c2C1=O
- GI50 (WiDr): 7.3 µM
- GI50 (HBL-100): 19 µM
- GI50 (SW1573): 7.7 µM
- GI50 (A2780): 2 µM
- GI50 (T47D): 23 µM
- GI50 (HeLa): 4.5 µM

Source: ChEMBL document CHEMBL1156174, “Antiproliferative activity of synthetic naphthoquinones related to lapachol. First synthesis of 5-hydroxylapachol” (Bioorg Med Chem, 2010)
